# Data: PMC8521312 (The EMBO Journal, 2021)
# “Also recorded” adds a separate entry of the source.
# Tests used:
# [1] = system: AS1411 DNA aptamer; experiment: ELISA assay for AS1411-binding peptides; details: 0.04 μM aptamer, PBS, 1 h, room temperature, n = 3 technical replicates
# Summary of the method: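 Streptavidin-coated wells were washed in PBS-T, loaded with 0.025 μM biotinylated peptide for 1 h at room temperature, and blocked with 1% BSA/PBS for 30 min at 37°C. DIG-labelled aptamer or control aptamer was added, then HRP anti-DIG (1/2,000 in 1% BSA-PBS, 30 min, 37°C). TMB substrate was read by absorbance at […]. PBS-T washes were done between steps.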
# [2] = system: axonal Inpp5f mRNA; experiment: FISH of axonal Inpp5f mRNA in DRG neurons; assay type: cell-based, rat; details: 10 µM AS1411 or control aptamer, 48 h, replated 18 h; n = 11–19 cells per sample; P < 0.05
# [3] = system: nucleolin-Kif5a motor complex; details: ref Perry et al, 2016, cited from earlier work
# [4] = system: nucleolin mRNA and protein; experiment: Nucleolin knockdown in DRG neurons; assay type: cell-based, rat; details: siRNA targeting 3′UTR of nucleolin mRNA, 50 nM printed for control siRNAs; 96 h
# Summary of the method: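 Three hours after plating, neurons were transfected with control siRNA (50 nM as printed) or either of two siRNAs against the nucleolin 3′UTR using a lipid transfection reagent. Cultures were fixed 96 h later for FISH/immunofluorescence. Sister cultures gave mRNA by RT-ddPCR and protein by immunoblot (milk block, HRP secondary 1:10,000, ECL).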
# [5] = system: HEK-293 cells; experiment: Hypotonic challenge; assay type: cell-based, human; details: ddH2O, n = 24 cells per sample, p < 0.05, p < 0.01
# [6] = system: DRG neurons; experiment: Hypotonic challenge; assay type: cell-based, mouse; details: ddH2O, 17–24 cells per sample, three biological repeats
molecule,measurement,setting,value
GGTGGTGGTGGTTGTGGTGGTGGTGG [AS1411],binding of aptamer to GAR-derived peptides of 22–28 residues,[1],showed binding
same,axonal Inpp5f mRNA (FISH),[2],significant reduction in axonal Inpp5f mRNA
same,axonal growth,[3]; AS1411 perturbation of kinesin–nucleolin interactions,accelerated axonal growth
same,association of nucleolin with Kif5a motor complex,[3],reduced; also recorded: perturbs the association of nucleolin with the Kif5a motor complex
same,nucleolin localization to axons,[3],perturbs nucleolin localization to axons
siRNA 1: GUUGAAUGACAGAGCCUUUUU; siRNA 2: GGACAUUCCAAGACAGUAAUU,endogenous nucleolin mRNA and protein,[4],significantly reduced
"Ncl ΔGAR: HA-Dendra2-nucleolin with a GAR domain deletion (protein, left off: HA, N-terminal, kept | Dendra2, N-terminal, kept) MVKLAKAGKTHGEAKKMAPPPKEVEEDSEDEEMSEDEDDSSGEEEVVIPQKKGKKATTTPAKKVVVSQTKKAAVPTPAKKAAVTPGKKAVATPAKKNITPAKVIPTPGKKGAAQAKALVPTPGKKGAATPAKGAKNGKNAKKEDSDEDEDEEDEDDSDEDEDDEEEDEFEPPIVKGVKPAKAAPAAPASEDEEDDEDEDDEEDDDEEEEDDSEEEVMEITTAKGKKTPAKVVPMKAKSVAEEEDDEEEDEDDEDEDDEEEDDEDDDEEEEEEEPVKAAPGKRKKEMTKQKEAPEAKKQKVEGSEPTTPFNLFIGNLNPNKSVNELKFAISELFAKNDLAVVDVRTGTNRKFGYVDFESAEDLEKALELTGLKVFGNEIKLEKPKGRDSKKVRAARTLLAKNLSFNITEDELKEVFEDAMEIRLVSQDGKSKGIAYIEFKSEADAEKNLEEKQGAEIDGRSVSLYYTGEKGQRQERTGKTSTWSGESKTLVLSNLSYSATKETLEEVFEKATFIKVPQNPHGKPKGYAFIEFASFEDAKEALNSCNKMEIEGRTIRLELQGSNSRSQPSKTLFVKGLSEDTTEETLKESFEGSVRARIVTDRETGSSKGFGFVDFNSEEDAKAAKEAMEDGEIDGNKVTLDWAKPKKPQGKKTKFE","reduction of nucleolar signal on hypotonic challenge, FL vs ΔGAR",[5],Significant differences between full‐length and GAR deletion nucleolin
same,"reduction of nucleolar signal on hypotonic challenge, FL vs ΔGAR",[6],no difference between full‐length and ΔGAR mutant nucleolin
